According to ChEMBL document CHEMBL4002548 (Eur J Med Chem, 2017):
pIC50: −log10 of the molar value.

Key:
[1] = system: KG-1; test: Antiproliferative activity against FGFR1-translocated human KG1 cells after 72 hrs by CCK8/SRB assay; format: functional, cell-based; settings: KG-1, 72 h
Summary of the method: (§1)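 Cells seeded, then exposed next day to a range of compound concentrations for 72 h. Proliferation read by sulforhodamine B or CCK-8. IC50 obtained by four-parameter concentration–response curve fitting from two separate experiments. BaF3 lines stably express constitutively active TEL-FGFR4, TEL-KDR, CCDC6-RET or CCDC6-RET-V804M.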

[2] = target: Vascular endothelial growth factor receptor 2 (Homo sapiens, UniProt P35968); test: Inhibition of recombinant KDR (unknown origin) using poly (Glu, Tyr) 4:1 after 60 mins by ELISA method
[3] = target: T1, Fibroblast growth factor receptor 1 (Homo sapiens, UniProt P11362); test: Inhibition of recombinant FGFR1 (unknown origin) using poly (Glu, Tyr) 4:1 after 60 mins by ELISA method
Target sequence in this assay (P11362 whole entry): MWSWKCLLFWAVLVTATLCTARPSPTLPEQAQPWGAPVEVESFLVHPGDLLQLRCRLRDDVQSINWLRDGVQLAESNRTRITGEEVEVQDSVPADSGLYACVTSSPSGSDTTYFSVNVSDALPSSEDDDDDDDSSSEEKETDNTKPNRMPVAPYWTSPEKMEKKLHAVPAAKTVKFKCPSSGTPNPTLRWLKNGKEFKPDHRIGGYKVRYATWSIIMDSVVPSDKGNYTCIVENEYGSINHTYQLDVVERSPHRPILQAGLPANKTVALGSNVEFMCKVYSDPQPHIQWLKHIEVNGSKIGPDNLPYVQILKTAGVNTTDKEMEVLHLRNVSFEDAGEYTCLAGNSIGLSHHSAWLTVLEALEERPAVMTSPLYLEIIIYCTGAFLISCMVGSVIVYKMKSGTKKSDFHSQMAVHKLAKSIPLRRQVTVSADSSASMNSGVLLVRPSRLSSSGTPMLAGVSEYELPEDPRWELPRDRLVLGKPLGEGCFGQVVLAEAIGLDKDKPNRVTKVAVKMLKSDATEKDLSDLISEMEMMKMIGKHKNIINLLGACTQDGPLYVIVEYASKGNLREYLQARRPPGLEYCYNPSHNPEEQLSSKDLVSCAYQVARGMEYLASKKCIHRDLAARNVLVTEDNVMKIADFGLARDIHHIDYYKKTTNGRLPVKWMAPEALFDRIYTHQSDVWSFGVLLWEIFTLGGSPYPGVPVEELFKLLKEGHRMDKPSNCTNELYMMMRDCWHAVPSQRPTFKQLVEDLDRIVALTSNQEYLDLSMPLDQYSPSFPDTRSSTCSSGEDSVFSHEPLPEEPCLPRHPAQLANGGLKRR

[4] = system: NCI-H1581; test: Antitumor activity against FGFR1-amplified human NCI-H1581 cells xenografted in nude mouse assessed as tumor growth inhibition at 20 mg/kg, po qd administered for 10 days and measured on day 10 post last dose relative to vehicle-treated control; format: functional; settings: 240 h, read-out: TGI
Summary of the method: (§2)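 Male nude mice, 4-6 weeks old, kept under SPF conditions. Tumours grown s.c. from 5×10^6 cells, then passaged as 1 mm³ fragments by trocar. Randomised at 120–150 mm³ (n=6 treated, 12 vehicle). Compound given orally once daily, 10 days for NCI-H1581 and 18 days for SNU16. Calipers twice weekly; V = L×W²/2. TGI taken on final day from volume change versus vehicle.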

[5] = system: SNU-16; test: Antiproliferative activity against FGFR2-amplified human SNU16 cells after 72 hrs by CCK8/SRB assay; format: functional, cell-based; settings: SNU-16, 72 h; summary of the method: as §1
[6] = Inhibition of recombinant RET […] mutant (unknown origin) using poly (Glu,Tyr) 4:1 as substrate after 60 mins by ELISA; set-up: species or system Homo sapiens
Summary of the method: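 Poly(Glu,Tyr) 4:1 pre-coated at 20 µg/mL as substrate. Reaction with 10 µmol/L ATP in HEPES pH 7.4 buffer containing MgCl2, MnCl2, Na3VO4 and DTT; compound in 1% DMSO, with 1% DMSO as negative control; started by adding kinase. Run 60 min at 37 °C. Phosphotyrosine detected with PY99 and HRP anti-mouse IgG, o-phenylenediamine colour read at 490 nm. IC50 from inhibition curves, two separate experiments.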

[7] = system: BaF3; test: Antiproliferative activity against mouse BAF3 cells expressing CCDC6-RET […] mutant after 72 hrs by CCK8/SRB assay; format: functional, cell-based; settings: BaF3, 72 h; summary of the method: as §1
[8] = system: RT-112; test: Antiproliferative activity against FGFR3-amplified human RT112 cells after 72 hrs by CCK8/SRB assay; format: functional, cell-based; settings: RT-112, 72 h; summary of the method: as §1
[9] = system: NCI-H1581; test: Antiproliferative activity against FGFR1-amplified human NCI-H1581 cells after 72 hrs by CCK8/SRB assay; settings: NCI-H1581, 72 h
[10] = system: SNU-16; test: Antitumor activity against FGFR2-amplified human SNU16 cells xenografted in nude mouse assessed as tumor growth inhibition at 30 mg/kg, po qd administered for 18 days and measured on day 18 post last dose relative to vehicle-treated control; format: functional; settings: SNU-16, po, 432 h, read-out: TGI; summary of the method: as §2
[11] = system: NCI-H1581; test: Antitumor activity against FGFR1-amplified human NCI-H1581 cells xenografted in nude mouse assessed as tumor growth inhibition at 5 mg/kg, po qd administered for 10 days and measured on day 10 post last dose relative to vehicle-treated control; format: functional; settings: 240 h, read-out: TGI; summary of the method: as §2
[12] = target: Platelet-derived growth factor receptor alpha (Homo sapiens, UniProt P16234); test: Inhibition of recombinant PDGFRalpha (unknown origin) using poly (Glu,Tyr) 4:1 as substrate after 60 mins by ELISA
[13] = AUC (0 to 24 hrs) in mouse at 10 mg/kg, po; format: ADME, organism-based; set-up: time < 24 hr, dose 10 mg/kg, route oral; settings: in vivo
[14] = system: BaF3; test: Antiproliferative activity against mouse BAF3 cells expressing CCDC6-RET fusion protein after 72 hrs by CCK8/SRB assay; format: functional, cell-based; settings: BaF3, 72 h; summary of the method: as §1
[15] = target: Proto-oncogene tyrosine-protein kinase receptor Ret (Homo sapiens, UniProt P07949); test: Inhibition of recombinant RET (unknown origin) using poly (Glu,Tyr) 4:1 as substrate after 60 mins by ELISA
[16] = system: BaF3; test: Antiproliferative activity against mouse BAF3 cells expressing TEL-KDR fusion protein after 72 hrs by CCK8/SRB assay; format: functional, cell-based; settings: BaF3, 72 h; summary of the method: as §1
[17] = target: Proto-oncogene tyrosine-protein kinase Src (Homo sapiens, UniProt P12931); test: Inhibition of recombinant c-Src (unknown origin) using poly (Glu,Tyr) 4:1 as substrate after 60 mins by ELISA
[18] = target: Fibroblast growth factor receptor 3 (Homo sapiens, UniProt P22607); test: Inhibition of recombinant FGFR3 (unknown origin) using poly (Glu,Tyr) 4:1 as substrate after 60 mins by ELISA
[19] = target: T1, Fibroblast growth factor receptor 1; test: Inhibition of FGFR1 in FGFR1 translocated human KG1 cells assessed as suppression of PLCgamma phosphorylation after 2 hrs by Western blot analysis
Summary of the method: (§3)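 KG1 cells treated with a range of compound concentrations for 2 h at 37 °C, then lysed in 1× SDS sample buffer. Lysates resolved by SDS–PAGE and blotted. Probes: phospho-FGFR1, FGFR, phospho-PLCγ, PLCγ, phospho-ERK1/2, ERK1/2, with GAPDH as loading control. Detection by HRP secondary and enhanced chemiluminescence.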
Target sequence in this assay (P11362 22-822 limits assumed): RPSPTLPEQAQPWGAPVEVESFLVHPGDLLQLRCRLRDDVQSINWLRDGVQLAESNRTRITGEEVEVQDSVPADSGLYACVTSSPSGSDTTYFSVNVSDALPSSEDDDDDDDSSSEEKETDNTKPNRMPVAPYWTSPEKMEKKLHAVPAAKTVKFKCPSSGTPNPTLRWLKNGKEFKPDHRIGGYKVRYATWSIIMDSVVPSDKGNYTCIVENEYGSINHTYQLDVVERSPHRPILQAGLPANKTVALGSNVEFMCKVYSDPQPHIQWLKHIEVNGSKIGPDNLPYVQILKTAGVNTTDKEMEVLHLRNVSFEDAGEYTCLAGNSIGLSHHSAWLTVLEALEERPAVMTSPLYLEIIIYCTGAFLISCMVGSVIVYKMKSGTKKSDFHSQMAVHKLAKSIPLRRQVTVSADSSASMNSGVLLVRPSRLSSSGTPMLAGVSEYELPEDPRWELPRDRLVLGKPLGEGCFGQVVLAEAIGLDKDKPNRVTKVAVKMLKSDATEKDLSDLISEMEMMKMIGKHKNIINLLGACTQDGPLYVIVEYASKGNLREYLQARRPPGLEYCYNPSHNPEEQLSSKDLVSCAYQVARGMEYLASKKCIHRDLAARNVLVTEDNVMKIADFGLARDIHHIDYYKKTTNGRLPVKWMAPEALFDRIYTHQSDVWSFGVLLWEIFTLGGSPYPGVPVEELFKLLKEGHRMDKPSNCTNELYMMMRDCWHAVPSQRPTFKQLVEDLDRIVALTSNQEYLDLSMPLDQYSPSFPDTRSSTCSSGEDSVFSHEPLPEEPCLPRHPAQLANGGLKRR

[20] = target: Vascular endothelial growth factor receptor 1 (Homo sapiens, UniProt P17948); test: Inhibition of recombinant VEGFR1 (unknown origin) using poly (Glu,Tyr) 4:1 as substrate after 60 mins by ELISA
[21] = target: Fibroblast growth factor receptor 4 (Homo sapiens, UniProt P22455); test: Inhibition of recombinant FGFR4 (unknown origin) using poly (Glu,Tyr) 4:1 as substrate after 60 mins by ELISA
[22] = system: BaF3; test: Antiproliferative activity against mouse BAF3 cells expressing TEL-FGFR4 fusion protein after 72 hrs by CCK8/SRB assay; format: functional, cell-based; settings: BaF3, 72 h; summary of the method: as §1
[23] = target: Platelet-derived growth factor receptor beta (Homo sapiens, UniProt P09619); test: Inhibition of recombinant PDGFRbeta (unknown origin) using poly (Glu,Tyr) 4:1 as substrate after 60 mins by ELISA
[24] = target: Tyrosine-protein kinase ABL1 (Homo sapiens, UniProt P00519); test: Inhibition of recombinant ABL (unknown origin) using poly (Glu,Tyr) 4:1 as substrate after 60 mins by ELISA
[25] = target: Epidermal growth factor receptor (Homo sapiens, UniProt P00533); test: Inhibition of recombinant EGFR (unknown origin) using poly (Glu,Tyr) 4:1 as substrate after 60 mins by ELISA
[26] = target: T1, Fibroblast growth factor receptor 1; test: Inhibition of FGFR1 in FGFR1 translocated human KG1 cells assessed as suppression of phosphorylated ERK after 2 hrs by Western blot analysis; summary of the method: as §3
Target sequence in this assay (P11362 22-822 limits assumed): as above

[27] = target: Fibroblast growth factor receptor 2 (Homo sapiens, UniProt P21802); test: Inhibition of recombinant FGFR2 (unknown origin) using poly (Glu,Tyr) 4:1 as substrate after 60 mins by ELISA
[28] = system: SNU-16; test: Antitumor activity against FGFR2-amplified human SNU16 cells xenografted in nude mouse assessed as tumor growth inhibition at 20 mg/kg, po qd administered for 18 days and measured on day 18 post last dose relative to vehicle-treated control; format: functional; settings: SNU-16, po, 432 h, read-out: TGI; summary of the method: as §2
[29] = target: T1, Fibroblast growth factor receptor 1; test: Inhibition of FGFR1 phosphorylation in FGFR1 translocated human KG1 cells after 2 hrs by Western blot method; summary of the method: as §3
Target sequence in this assay (P11362 22-822 limits assumed): as above

Vascular endothelial growth factor receptor 2, sequence (P35968 whole entry): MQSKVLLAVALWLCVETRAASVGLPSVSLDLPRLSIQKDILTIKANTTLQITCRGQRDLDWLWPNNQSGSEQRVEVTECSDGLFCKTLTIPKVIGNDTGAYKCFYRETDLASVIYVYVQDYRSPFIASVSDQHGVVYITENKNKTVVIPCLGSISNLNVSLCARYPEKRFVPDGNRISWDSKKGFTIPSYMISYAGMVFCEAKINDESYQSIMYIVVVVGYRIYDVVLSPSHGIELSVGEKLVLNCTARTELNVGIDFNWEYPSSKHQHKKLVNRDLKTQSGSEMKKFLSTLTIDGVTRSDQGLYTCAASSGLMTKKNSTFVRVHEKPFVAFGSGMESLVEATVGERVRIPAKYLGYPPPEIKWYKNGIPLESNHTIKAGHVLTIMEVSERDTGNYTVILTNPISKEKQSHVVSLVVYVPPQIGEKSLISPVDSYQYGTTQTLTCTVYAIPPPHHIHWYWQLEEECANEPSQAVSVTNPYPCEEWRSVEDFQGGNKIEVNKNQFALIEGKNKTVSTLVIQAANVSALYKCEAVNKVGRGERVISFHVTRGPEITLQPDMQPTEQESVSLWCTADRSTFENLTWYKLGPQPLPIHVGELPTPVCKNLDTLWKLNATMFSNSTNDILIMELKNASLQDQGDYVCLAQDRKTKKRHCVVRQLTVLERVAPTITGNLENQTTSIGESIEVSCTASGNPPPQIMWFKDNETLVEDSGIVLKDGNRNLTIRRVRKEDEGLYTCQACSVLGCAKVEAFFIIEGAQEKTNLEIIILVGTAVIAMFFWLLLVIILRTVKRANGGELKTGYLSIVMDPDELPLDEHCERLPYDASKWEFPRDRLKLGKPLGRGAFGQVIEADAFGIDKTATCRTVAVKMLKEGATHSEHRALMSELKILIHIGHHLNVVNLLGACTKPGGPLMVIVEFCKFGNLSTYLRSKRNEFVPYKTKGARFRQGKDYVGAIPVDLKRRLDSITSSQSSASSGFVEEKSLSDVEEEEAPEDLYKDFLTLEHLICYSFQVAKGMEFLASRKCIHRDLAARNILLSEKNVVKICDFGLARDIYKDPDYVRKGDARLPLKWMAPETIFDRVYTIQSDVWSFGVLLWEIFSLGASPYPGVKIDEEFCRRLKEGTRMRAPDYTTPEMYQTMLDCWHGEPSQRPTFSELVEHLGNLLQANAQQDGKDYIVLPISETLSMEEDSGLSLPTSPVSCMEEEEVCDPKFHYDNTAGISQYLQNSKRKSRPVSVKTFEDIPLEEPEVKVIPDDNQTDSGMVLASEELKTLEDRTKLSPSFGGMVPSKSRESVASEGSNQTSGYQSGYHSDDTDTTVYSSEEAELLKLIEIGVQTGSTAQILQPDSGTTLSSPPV
Epidermal growth factor receptor, sequence (P00533 whole entry): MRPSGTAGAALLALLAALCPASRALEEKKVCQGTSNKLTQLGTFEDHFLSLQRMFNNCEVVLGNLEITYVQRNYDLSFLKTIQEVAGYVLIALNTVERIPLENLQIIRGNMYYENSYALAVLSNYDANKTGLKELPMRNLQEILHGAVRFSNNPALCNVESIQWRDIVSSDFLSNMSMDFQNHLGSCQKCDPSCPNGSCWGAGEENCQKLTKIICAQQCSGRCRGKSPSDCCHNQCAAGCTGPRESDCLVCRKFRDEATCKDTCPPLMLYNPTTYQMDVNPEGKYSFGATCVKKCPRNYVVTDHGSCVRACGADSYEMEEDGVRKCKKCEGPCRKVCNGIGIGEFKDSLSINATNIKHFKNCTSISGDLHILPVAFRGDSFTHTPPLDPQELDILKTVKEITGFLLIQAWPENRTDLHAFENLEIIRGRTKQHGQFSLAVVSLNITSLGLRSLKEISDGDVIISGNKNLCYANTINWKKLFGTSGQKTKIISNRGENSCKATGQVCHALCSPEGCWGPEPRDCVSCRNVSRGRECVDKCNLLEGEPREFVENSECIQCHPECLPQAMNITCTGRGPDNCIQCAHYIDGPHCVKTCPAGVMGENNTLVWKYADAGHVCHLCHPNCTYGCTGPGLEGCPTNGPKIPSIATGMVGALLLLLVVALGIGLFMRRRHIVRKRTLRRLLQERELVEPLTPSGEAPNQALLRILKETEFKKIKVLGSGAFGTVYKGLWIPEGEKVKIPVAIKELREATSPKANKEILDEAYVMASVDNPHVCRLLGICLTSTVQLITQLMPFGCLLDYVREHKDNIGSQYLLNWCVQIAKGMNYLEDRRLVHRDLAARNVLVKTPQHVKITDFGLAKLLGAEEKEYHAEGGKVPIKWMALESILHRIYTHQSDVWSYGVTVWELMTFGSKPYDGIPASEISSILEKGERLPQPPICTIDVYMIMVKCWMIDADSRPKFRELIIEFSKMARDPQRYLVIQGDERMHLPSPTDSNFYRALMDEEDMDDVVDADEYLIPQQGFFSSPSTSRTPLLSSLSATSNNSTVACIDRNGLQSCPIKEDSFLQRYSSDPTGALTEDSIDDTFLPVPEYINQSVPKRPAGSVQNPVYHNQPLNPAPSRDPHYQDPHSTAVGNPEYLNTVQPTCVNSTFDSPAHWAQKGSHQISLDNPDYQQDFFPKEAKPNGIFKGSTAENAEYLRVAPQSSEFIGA
Fibroblast growth factor receptor 3, sequence (P22607 whole entry): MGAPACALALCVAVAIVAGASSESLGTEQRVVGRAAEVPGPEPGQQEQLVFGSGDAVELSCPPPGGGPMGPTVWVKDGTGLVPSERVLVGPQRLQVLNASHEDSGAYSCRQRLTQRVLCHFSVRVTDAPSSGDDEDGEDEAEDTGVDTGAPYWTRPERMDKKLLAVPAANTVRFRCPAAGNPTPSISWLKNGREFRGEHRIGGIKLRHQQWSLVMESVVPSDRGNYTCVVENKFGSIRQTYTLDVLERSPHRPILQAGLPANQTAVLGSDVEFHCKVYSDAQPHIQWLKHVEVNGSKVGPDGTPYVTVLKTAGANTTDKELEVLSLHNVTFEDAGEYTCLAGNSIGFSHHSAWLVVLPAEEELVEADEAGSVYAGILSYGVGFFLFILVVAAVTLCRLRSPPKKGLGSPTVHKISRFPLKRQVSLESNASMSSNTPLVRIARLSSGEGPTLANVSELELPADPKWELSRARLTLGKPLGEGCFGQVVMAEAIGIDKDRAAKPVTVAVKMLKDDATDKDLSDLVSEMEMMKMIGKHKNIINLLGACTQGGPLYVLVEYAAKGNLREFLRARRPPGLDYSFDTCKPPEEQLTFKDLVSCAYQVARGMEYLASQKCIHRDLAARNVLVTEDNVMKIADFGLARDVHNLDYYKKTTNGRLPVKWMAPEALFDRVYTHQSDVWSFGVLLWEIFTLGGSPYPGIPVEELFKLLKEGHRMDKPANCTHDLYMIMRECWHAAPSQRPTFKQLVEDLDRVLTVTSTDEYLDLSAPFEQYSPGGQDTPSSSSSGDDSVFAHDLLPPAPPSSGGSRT

With COc1ccc(C(=O)Nc2ccc(CN3CCN(C)CC3)c(C(F)(F)F)c2)cc1C#Cc1cncc2ccccc12 the pIC50 [1] was less than 6.30.
COc1cncc(C#Cc2cc(C(=O)Nc3ccc(CN4CCN(C)CC4)c(C(F)(F)F)c3)ccc2C)c1 showed a pIC50 [2] of 6.96, a pIC50 [3] of 7.89 and a pIC50 [1] of 6.90.
Compound CN1CCN(Cc2ccc(NC(=O)c3ccnc(C#Cc4cncc5ccccc45)n3)cc2C(F)(F)F)CC1 has a pIC50 [1] of less than 6.30.
Compound CN1CCN(Cc2ccc(NC(=O)c3cncc(C#Cc4cncc5ccccc45)c3)cc2C(F)(F)F)CC1 has a pIC50 [2] of 8.59 and a pIC50 [1] of less than 6.30.
In the case of CN1CCN(Cc2ccc(NC(=O)c3ccc(Cl)c(C#Cc4cncc5ccccc45)c3)cc2C(F)(F)F)CC1, the pIC50 [2] was 7.04 and the pIC50 [1] was 7.05.
With Cc1ccc(C(=O)Nc2ccc(CN3CCN(C)CC3)c(C(F)(F)F)c2)cc1C#Cc1cncc2ccccc12 the pIC50 [2] was 7.10, the pIC50 [3] was 8.92 and the pIC50 [1] was 6.76.
Work on CC(C)c1ccc(C(=O)Nc2ccc(CN3CCN(C)CC3)c(C(F)(F)F)c2)cc1C#Cc1cncc2ccccc12 yielded a pIC50 [3] of less than 7.00.
In the case of CN1CCN(Cc2ccc(NC(=O)c3cccc(C#Cc4cncc5ccccc45)n3)cc2C(F)(F)F)CC1, the pIC50 [3] was less than 7.00.
CN1CCN(Cc2ccc(NC(=O)c3cc(C#Cc4cncc5ccccc45)ccn3)cc2C(F)(F)F)CC1 showed a pIC50 [1] of less than 6.30.
Compound Cc1ccc(C(=O)Nc2ccc(CN3CCN(C)CC3)c(C(F)(F)F)c2)cc1C#Cc1cncc(N2CCCC2)c1 has a pIC50 [2] of 6.97 and a pIC50 [1] of 6.92.
Cc1ccc(C(=O)Nc2ccc(CN3CCN(C)CC3)c(C(F)(F)F)c2)cc1C#Cc1cncc2[nH]ccc12 gave a pIC50 [2] of less than 7.00 and a pIC50 [1] of 6.31.
Work on COc1cc(CCc2cc(NC(=O)c3ccc(N4C[C@@H](C)N[C@@H](C)C4)cc3)n[nH]2)cc(OC)c1 [FEXAGRATINIB] yielded an inhibition in vivo at 20 mg/kg [4] of 79.5%.
Work on Cc1ccc(C(=O)Nc2ccc(CN3CCN(C)CC3)c(C(F)(F)F)c2)cc1C#Cc1cncc(NC(C)C)c1 yielded a pIC50 [2] of 7.22 and a pIC50 [1] of 7.07.
For Cc1ccc(C(=O)Nc2ccc(CN3CCN(C)CC3)c(C(F)(F)F)c2)cc1C#Cc1cnc2cccnn12 [PONATINIB], the pIC50 [5] was 7.47, the pIC50 [6] was 8.72 and the pIC50 [7] was 7.15. The pIC50 [8] was 6.13, the pIC50 [1] was 7.76 and the pIC50 [9] was 6.71. The inhibition in vivo at 30 mg/kg [10] was 75.3%.
In the case of CN1CCN(Cc2ccc(NC(=O)c3ccc(C(F)(F)F)c(C#Cc4cncc5ccccc45)c3)cc2C(F)(F)F)CC1, the pIC50 [3] was less than 7.00 and the pIC50 [1] was less than 6.30.
In the case of CN1CCN(Cc2ccc(NC(=O)c3ccc(Cl)c(C#Cc4cncc(N5CCOCC5)c4)c3)cc2C(F)(F)F)CC1, the pIC50 [2] was 7.31, the pIC50 [5] was 7.58 and the inhibition in vivo at 5 mg/kg [11] was 8.3%. For the same compound, the pIC50 [12] was 8.25, the AUC(0-t) at 24 h [13] was 11400 ng·h/mL and the pIC50 [14] was 7.43. It also gave a pIC50 [15] of 8.89, a pIC50 [3] of 9.30 and a pIC50 [6] of 8.12. For the same compound, the pIC50 [16] was 6.31, the pIC50 [7] was 7.48 and the pIC50 [17] was 7.97. For the same compound, the pIC50 [8] was 6.29, the pIC50 [18] was 9.00 and the inhibition [19] was “Dose-dependent effect”. It also gave a pIC50 [1] of 8.12, a pIC50 [9] of 7.24 and a pIC50 [20] of 7.20. For the same compound, the pIC50 [21] was 8.26, the pIC50 [22] was 6.88 and the pIC50 [23] was 8.26. For the same compound, the pIC50 [24] was 7.63, the pIC50 [25] was less than 7.00 and the inhibition in vivo at 20 mg/kg [4] was 73.4%. The inhibition [26] was “Dose-dependent effect”, the pIC50 [27] was 9.52 and the inhibition in vivo at 20 mg/kg [28] was 93.9%. The inhibition [29] was “Dose-dependent effect”.
With Cc1ccc(C(=O)Nc2ccc(CN3CCN(C)CC3)c(C(F)(F)F)c2)cc1C#Cc1cncc2c1ccn2C the pIC50 [2] was 7.20 and the pIC50 [1] was 8.00.
Work on Cc1ccc(C(=O)Nc2ccc(CN3CCN(C)CC3)c(C(F)(F)F)c2)cc1C#Cc1cncc(N2CCOCC2)c1 yielded a pIC50 [2] of 7.05 and a pIC50 [1] of 7.61.
For Cc1ccc(C(=O)Nc2ccc(CN3CCN(C)CC3)c(C(F)(F)F)c2)cc1C#Cc1cncc(N2CCN(C)CC2)c1, the pIC50 [2] was 7.66, the pIC50 [3] was 8.24 and the pIC50 [1] was 7.66.
Work on CN1CCN(Cc2ccc(NC(=O)c3cccc(C#Cc4cncc5ccccc45)c3)cc2C(F)(F)F)CC1 yielded a pIC50 [2] of 8.60 and a pIC50 [1] of 7.17.
CCN(CC)c1cncc(C#Cc2cc(C(=O)Nc3ccc(CN4CCN(C)CC4)c(C(F)(F)F)c3)ccc2C)c1 gave a pIC50 [2] of 6.98 and a pIC50 [1] of 7.23.
CN1CCN(Cc2ccc(NC(=O)c3ccnc(C#Cc4cncc5ccccc45)c3)cc2C(F)(F)F)CC1 gave a pIC50 [2] of 8.19 and a pIC50 [1] of 6.37.
For CN1CCN(Cc2ccc(NC(=O)c3ccc(F)c(C#Cc4cncc5ccccc45)c3)cc2C(F)(F)F)CC1, the pIC50 [2] was 8.26 and the pIC50 [1] was 7.56.
